Read-outs that look alike come from different tables or passages of the source.
Legend:
[1] = system: r(CCUG)12–MBNL1 complex; assay: TR-FRET assay measuring disruption of a preformed r; type: biochemical; conditions: read-out: IC50 for disrupting the r(CCUG)12–MBNL1 complex, in vitro
How it was run: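 5′-Biotinylated r(CCUG)12 was folded at 60 °C for 5 min in 20 mM HEPES pH 7.5 with KCl and NaCl. It was then brought into assay buffer with 2 mM MgCl2, 2 mM CaCl2, 5 mM DTT, 0.1% BSA and 0.5% Tween-20. MBNL1-His6 was added (final 60 nM protein, 80 nM RNA) for 15 min, then varying compound concentrations for 15 min. Streptavidin-XL665 (40 nM) and anti-His6-Tb (0.44 ng/μL) were added for 30 min at room temperature. The F545/F665 ratio, with excitation at 345 nm, was fitted to a Hill equation.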

[2] = system: DM2 patient-derived fibroblasts; assay: Cell viability; type: cell-based; conditions: 5 μM, 48 h
How it was run: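 Cells were treated in 96-well plates for 48 h. CellTiter-Glo reagent was added, plates sat 10 min at room temperature, and luminescence was read. n = 6 replicates in one independent experiment.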

[3] = system: IR exon 11 splicing; type: cell-based; conditions: DM2 patient-derived fibroblasts; for rescue of IR exon 11 splicing (percent rescue): 1 μM
How it was run: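 DM2 patient-derived fibroblasts were treated at ~40% confluency in 6-well plates for 48 h. About 1 μg of total RNA was reverse transcribed. PCR ran 35 cycles (95/58/72 °C), and products were resolved on a 2% agarose gel, stained with ethidium bromide and quantified. Percent rescue = (untreated DM2 exclusion − treated exclusion)/(untreated DM2 exclusion − untreated WT exclusion) × 100.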

[4] = system: RNA containing a single 2 × 2 CU/UC internal loop, r(5′-GACAGCCUGCUGUC-3′); assay: NMR spectroscopy; type: binding; conditions: for shifts of RNA H6 and H8 proton resonances in 1D NMR: RNA with one 2×2 CU/UC internal loop; for binding to the RNA by waterLOGSY spectra: positive phase signals in the presence of RNA, 20:1 compound:RNA
How it was run: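 1D spectra were run on 100 μM RNA in D2O with compound titrated at 0.5–2.0 molar ratios. WaterLOGSY used 300 μM compound alone or with 15 μM RNA in H2O/5% D2O, phased so non-binders give negative NOEs. All spectra at 25 °C.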

[5] = molecular target: base-paired RNA that does not contain internal loops; assay: Microscale thermophoresis; type: binding; conditions: read-out: Kd for base pair control RNA; MST
How it was run: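 Cy5-labelled base-paired control RNA, GCG(CCUG)7(GCAG)5CGC, was used at 5 nM in 8 mM Na2HPO4 pH 7.0, 185 mM NaCl and 1 mM EDTA, folded at 60 °C for 5 min. It was mixed with 1:1 serial compound dilutions (0.05% Tween-20 final) and held 30 min at room temperature. MST settings: 80% power, 30 s laser-on. Kd came from a quadratic fit, averaged over two independent experiments.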

[6] = system: r(CCUG)exp–MBNL1 nuclear foci; type: cell-based; conditions: 5 μM, DM2 patient-derived fibroblasts; untreated 7 ± 1
[7] = system: MAP4K4 exon 22a splicing; assay: MAP4K4 exon 22a splicing; type: cell-based; conditions: NOVA-dependent splicing event
[8] = system: CNBP intron 1; assay: CNBP intron 1 abundance by RT-qPCR in DM2 patient-derived fibroblasts; type: cell-based; conditions: doses of 5 and 1 μM
How it was run: (§1)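 DM2 patient-derived fibroblasts were grown in DMEM/high glucose with 20% FBS at 37 °C and 5% CO2. Cells in 6-well plates were treated in growth medium at 40% confluency for 48 h. About 1 μg of total RNA was reverse transcribed, then run in SYBR Green qPCR. Abundance was normalized to GAPDH across 2 independent experiments.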

[9] = system: CNBP mature mRNA; assay: CNBP mature mRNA levels by RT-qPCR in DM2 patient-derived fibroblasts; type: cell-based
How it was run: as §1

[10] = system: CNBP intron 1; assay: CNBP intron 1 levels in wild-type fibroblasts; type: cell-based
How it was run: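 Wild-type donor fibroblasts (GM07492) were grown in MEM with 10% FBS and Glutagro at 37 °C and 5% CO2. Cells were treated at 40% confluency for 48 h. About 1 μg of total RNA was reverse transcribed and run in SYBR Green qPCR. Relative abundance was normalized to GAPDH.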

[11] = system: IR exon 11 inclusion; assay: IR exon 11 inclusion in wild-type fibroblasts; type: cell-based
How it was run: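 Wild-type donor fibroblasts (GM07492) were grown in MEM with 10% FBS and treated at ~40% confluency for 48 h. About 1 μg of total RNA was reverse transcribed. PCR ran 35 cycles (95 °C 30 s, 58 °C 30 s, 72 °C 1 min). Products were separated on a 2% agarose gel, stained with ethidium bromide, and percent exon 11 exclusion was quantified by densitometry.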

SMILES | IC50 [1] [µM] | shifts of RNA H6 and H8 proton resonances in 1D NMR [4] | binding to the RNA by waterLOGSY spectra [4] | also measured
Cc1ccc2nc(Nc3ccc4c(c3)OCCO4)nc(NCCCO)c2c1 [compound 58, 3-((2-((2,3-dihydrobenzo[b][1,4]dioxin-6-yl)amino)-6-methylquinazolin-4-yl)amino)propan-1-ol] | 12.7 ± 0.2 | – | – | –
Cc1ccc2nc(Nc3ccc4nc(NCC(C)(C)O)sc4c3)nc(NCCCO)c2c1 [compound 78, 3-((2-((2-((2-hydroxy-2-methylpropyl)amino)benzo[d]thiazol-6-yl)amino)-6-methylquinazolin-4-yl)amino)propan-1-ol] | < 5 | – | – | toxicity in DM2 patient-derived fibroblasts [2]: no toxicity; rescue of IR exon 11 splicing ([3]; 5 μM, 48 h): significantly improved IR splicing
OCCCNc1nc(Nc2ccc3c(c2)OCCO3)nc2ccccc12 [compound 7, 3-((2-((2,3-dihydrobenzo[b][1,4]dioxin-6-yl)amino)quinazolin-4-yl)amino)propan-1-ol] | – | Significant shifts in resonances | bound to the RNA | rescue of IR exon 11 splicing (percent rescue) ([3]; 48 h): 12 ± 5%
Cc1ccc2nc(Nc3ccc4nc(N5CCOCC5)sc4c3)nc(NCCCO)c2c1 [compound 72, 3-((6-methyl-2-((2-morpholinobenzo[d]thiazol-6-yl)amino)quinazolin-4-yl)amino)propan-1-ol] | < 5 | – | – | –
Cc1ccc2nc(Nc3ccc4nc(NCCN5CCOCC5)sc4c3)nc(NCCCO)c2c1 [compound 74, 3-((6-methyl-2-((2-((2-morpholinoethyl)amino)benzo[d]thiazol-6-yl)amino)quinazolin-4-yl)amino)propan-1-ol] | < 5 | – | – | –
Cc1ccc2nc(Nc3ccc4nc(NCC(C)C)sc4c3)nc(NCCCO)c2c1 [compound 73, 3-((2-((2-(isobutylamino)benzo[d]thiazol-6-yl)amino)-6-methylquinazolin-4-yl)amino)propan-1-ol] | < 5 | – | – | –
Cc1ccc2nc(Nc3ccc4nc(C)sc4c3)nc(NCCCO)c2c1 [compound 63, 3-((6-methyl-2-((2-methylbenzo[d]thiazol-6-yl)amino)quinazolin-4-yl)amino)propan-1-ol] | 2.2 ± 0.5 | – | – | toxicity in DM2 patient-derived fibroblasts [2]: no toxicity; rescue of IR exon 11 splicing (percent rescue) ([3]; 48 h): 33 ± 5%; rescue of IR exon 11 splicing ([3]; 5 μM, 48 h): significantly improved IR splicing; Kd [5]: > 20 µM; number of r(CCUG)exp–MBNL1 nuclear foci per cell [6]: 5 ± 0.5; effect on MAP4K4 exon 22a splicing [7]: did not affect; abundance of CNBP intron 1 [8]: significantly reduced; levels of CNBP mature mRNA [9]: did not affect; effects on CNBP intron 1 levels [10]: no effects were observed; effect on IR exon 11 inclusion [11]: did not affect
Cc1ccc2nc(Nc3ccc4nc(N5CCN(C)CC5)sc4c3)nc(NCCCO)c2c1 [compound 82, 3-((6-methyl-2-((2-(4-methylpiperazin-1-yl)benzo[d]thiazol-6-yl)amino)quinazolin-4-yl)amino)propan-1-ol] | < 5 | – | – | –
COc1ccc(Nc2nc(NCCCO)c3ccccc3n2)cc1 [compound 3] | – | Significant shifts in resonances | bound to the RNA | –
Cc1ccc2nc(Nc3ccc4nc(NCCN(C)C)sc4c3)nc(NCCCO)c2c1 [compound 79, 3-((2-((2-((2-(dimethylamino)ethyl)amino)benzo[d]thiazol-6-yl)amino)-6-methylquinazolin-4-yl)amino)propan-1-ol] | < 5 | – | – | toxicity in DM2 patient-derived fibroblasts [2]: no toxicity; rescue of IR exon 11 splicing ([3]; any concentration studied): did not significantly rescue splicing
Cc1ccc2nc(Nc3ccc4nc(NC5CCN(Cc6ccccc6)CC5)sc4c3)nc(NCCCO)c2c1 [compound 71, 3-((2-((2-((1-benzylpiperidin-4-yl)amino)benzo[d]thiazol-6-yl)amino)-6-methylquinazolin-4-yl)amino)propan-1-ol] | < 5 | – | – | –
CN(C)c1ccc(Nc2nc(NCCCO)c3ccccc3n2)cc1 [compound 4] | – | Significant shifts in resonances | bound to the RNA | –
CC(=O)Nc1ccc(Nc2nc(NCC3CCCO3)c3ccccc3n2)cc1 (centres unmarked) [compound 5] | – | Significant shifts in resonances | bound to the RNA | –

Source: paper PMC8883746 (Journal of medicinal chemistry, 2021)
